≈ marks a conversion by molar mass, not a printed value. Calls of active or inactive are those of the source. No cut-off for these calls is given here.
How the values were obtained:
Aspergillus flavus [1] = experiment: Antifungal activity against Aspergillus flavus at 0.5 mg/ml incubated for 3 days; type: functional; settings: for zone of inhibition at 500 µg/mL: 72 h, read-out: IZ
Summary of the method: (§1)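 Well plate method on potato dextrose agar. Fungal stock suspended in distilled water with Tween 80 and swabbed over plates. Samples in DMSO at 1 and 0.5 mg/mL added to wells, incubated 25 °C for 3 days, then scored for inhibition zones; fluconazole standard.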

[2] = system: Mycobacterium tuberculosis; experiment: Antitubercular activity against Mycobacterium tuberculosis H37Rv ATCC 27294/XDR-TB incubated for 28 days by agar dilution method; type: functional; settings: 672 h
Summary of the method: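 Agar dilution: two-fold dilutions in Middlebrook 7H11 agar with OADC. Inoculum from fresh 7H11/OADC slants adjusted to 1 mg/mL wet weight in 0.05% Tween 80 saline, diluted 10^-2 (~10⁷ cfu/mL); 5 µL spotted per tube. Incubated 37 °C; MIC, lowest concentration fully inhibiting growth, read after 28 days, in triplicate.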

Salmonella typhi [3] = experiment: Antibacterial activity against Salmonella typhi at 0.5 mg/ml incubated for 18 hrs by well plate technique; type: functional, Salmonella enterica subsp. enterica serovar Typhi; settings: for zone of inhibition at 500 µg/mL: Salmonella enterica, read-out: DIZ; for diameter of the inhibition zone (DIZ): Salmonella enterica subsp. enterica serovar Typhi
Summary of the method: (§2)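 Well diffusion on nutrient agar; strains kept on nutrient agar at 37 °C, grown statically in nutrient broth 18-24 h at 37 °C, diluted in saline, 0.1 ml spread per plate. Compounds in DMSO at 1 and 0.5 mg/mL added to cork-bored wells; 18 h at 37 °C. Inhibition zone diameter measured, DMSO value subtracted; triplicate; streptomycin reference.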

Candida albicans [4] = experiment: Antifungal activity against Candida albicans at 1 mg/ml incubated for 3 days; type: functional; settings: for zone of inhibition at 1000 µg/mL: 72 h, read-out: IZ; summary of the method: as §1
Salmonella typhi [5] = experiment: Antibacterial activity against Salmonella typhi at 1 mg/ml incubated for 18 hrs by well plate technique; type: functional, Salmonella enterica subsp. enterica serovar Typhi; settings: for zone of inhibition at 1000 µg/mL: Salmonella enterica, read-out: DIZ; for diameter of the inhibition zone (DIZ): Salmonella enterica subsp. enterica serovar Typhi; summary of the method: as §2
Pseudomonas aeruginosa [6] = experiment: Antibacterial activity against Pseudomonas aeruginosa at 1 mg/ml incubated for 18 hrs by well plate technique; type: functional; settings: for zone of inhibition at 1000 µg/mL: read-out: DIZ
Summary of the method: (§3)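 Bacteria kept on nutrient agar at 37 °C, grown statically in nutrient broth (start ~10-100 cfu/mL) at 37 °C for 18-24 h. Suspensions diluted in saline and spread on nutrient agar, then wells cut with a cork borer. Compound in DMSO at 1 or 0.5 mg/mL added to wells, 37 °C, 18 h. Inhibition zone diameter measured minus DMSO value; triplicate; streptomycin standard.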

Staphylococcus aureus [7] = experiment: Antibacterial activity against Staphylococcus aureus at 0.5 mg/ml incubated for 18 hrs by well plate technique; type: functional; settings: for zone of inhibition at 500 µg/mL: read-out: DIZ; summary of the method: as §3
Escherichia coli [8] = experiment: Antibacterial activity against Escherichia coli at 1 mg/ml incubated for 18 hrs by well plate technique; type: functional; settings: for zone of inhibition at 1000 µg/mL: read-out: DIZ; summary of the method: as §3
[9] = system: Chrysosporium keratinophilum; experiment: Antifungal activity against Chrysosporium keratinophilum at 0.5 mg/ml incubated for 3 days; type: functional; settings: for zone of inhibition at 500 µg/mL: 72 h, read-out: IZ; summary of the method: as §1
Staphylococcus aureus [10] = experiment: Antibacterial activity against Staphylococcus aureus at 1 mg/ml incubated for 18 hrs by well plate technique; type: functional; settings: for zone of inhibition at 1000 µg/mL: read-out: DIZ; summary of the method: as §3
[11] = system: Chrysosporium keratinophilum; experiment: Antifungal activity against Chrysosporium keratinophilum at 1 mg/ml incubated for 3 days; type: functional; settings: for zone of inhibition at 1000 µg/mL: 72 h, read-out: IZ; summary of the method: as §1
[12] = Antioxidant activity assessed as DPPH radical scavenging activity incubated for 10 mins by UV-visible spectrometry; type: physicochemical
Summary of the method: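 DPPH free-radical scavenging; absorbance read at 517 nm against a methanol blank. % scavenging = (A control − A sample)/A control × 100.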

Candida albicans [13] = experiment: Antifungal activity against Candida albicans at 0.5 mg/ml incubated for 3 days; type: functional; settings: for zone of inhibition at 500 µg/mL: 72 h, read-out: IZ; summary of the method: as §1
Pseudomonas aeruginosa [14] = experiment: Antibacterial activity against Pseudomonas aeruginosa at 0.5 mg/ml incubated for 18 hrs by well plate technique; type: functional; settings: for zone of inhibition at 500 µg/mL: read-out: DIZ; summary of the method: as §3
[15] = Cytotoxicity against African green monkey Vero cells assessed as growth inhibition at 62.5 ug/ml after 72 hrs by MTT assay; type: cell-based; settings: chlorocebus sabaeus, read-out: GI
Summary of the method: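 Vero cells grown in MEM + 10% FBS at 37 °C, 5% CO2. Seeded ~10,000 cells/well, 24 h to a partial monolayer. Compounds in DMSO diluted in MEM + 2% FBS (1 mg/ml stock, two-fold dilutions) for 72 h. MTT 3 h, formazan dissolved in propanol, A540. % inhibition = 100 − (mean OD test/mean OD control × 100).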

Aspergillus flavus [16] = experiment: Antifungal activity against Aspergillus flavus at 1 mg/ml incubated for 3 days; type: functional; settings: for zone of inhibition at 1000 µg/mL: 72 h, read-out: IZ; summary of the method: as §1
Escherichia coli [17] = experiment: Antibacterial activity against Escherichia coli at 0.5 mg/ml incubated for 18 hrs by well plate technique; type: functional; settings: for zone of inhibition at 500 µg/mL: read-out: DIZ; summary of the method: as §3

SMILES | zone of inhibition at 500 µg/mL (Aspergillus flavus [1]) [mm] | MIC [2] [mg/L] | zone of inhibition at 500 µg/mL (Salmonella typhi [3]) [mm] | zone of inhibition at 1000 µg/mL (Candida albicans [4]) [mm] | zone of inhibition at 1000 µg/mL (Salmonella typhi [5]) [mm] | zone of inhibition at 1000 µg/mL (Pseudomonas aeruginosa [6]) [mm] | zone of inhibition at 500 µg/mL (Staphylococcus aureus [7]) [mm] | zone of inhibition at 1000 µg/mL (Escherichia coli [8]) [mm] | zone of inhibition at 500 µg/mL [9] [mm] | zone of inhibition at 1000 µg/mL (Staphylococcus aureus [10]) [mm] | zone of inhibition at 1000 µg/mL [11] [mm] | inhibition (INH) [12] [%] | zone of inhibition at 500 µg/mL (Candida albicans [13]) [mm] | zone of inhibition at 500 µg/mL (Pseudomonas aeruginosa [14]) [mm] | zone of inhibition at 1000 µg/mL (Aspergillus flavus [16]) [mm] | zone of inhibition at 500 µg/mL (Escherichia coli [17]) [mm] | inhibition zone (IZ) (Aspergillus flavus [1]) | inhibition zone (IZ) (Candida albicans [4]) | inhibition zone (IZ) [9] | inhibition zone (IZ) [11] | other results
COc1ccc(-c2nc3sc(-c4ccc(C)cc4)nn3c2-c2nc3cc(Cl)ccc3[nH]2)cc1 | 2 | 3.12 (≈ 6.62 µM) | 1 | 3 | 3 | 7 | 3 | 4 | 2 | 6 | 4 | 31.3 | 2 | 3 | 3 | 2 |  |  |  |  | inhibition at 72 h, 62.5 ug/ml [15]: 8.31%
Cc1ccc(-c2nc3sc(C)nn3c2-c2nc3ccccc3[nH]2)cc1 |  | 3.12 (≈ 9.05 µM) |  |  | 6 | 3 | 3 | 5 |  | 5 |  | 28.6 |  | 2 |  | 2 | inactive | inactive | inactive | inactive | diameter of the inhibition zone (DIZ) (Salmonella typhi [3]): inactive; inhibition zone (IZ) (Candida albicans [13]): inactive; inhibition at 72 h, 62.5 ug/ml [15]: 5.03%; inhibition zone (IZ) (Aspergillus flavus [16]): inactive
Cc1nn2c(-c3nc4ccccc4[nH]3)c(-c3ccc(Cl)cc3)nc2s1 | 5 | 25 (≈ 68.3 µM) | 1 | 6 | 3 | 5 | 3 | 4 | 6 | 4 | 7 | 28.8 | 4 | 3 | 6 | 3 |  |  |  |  | 
Cc1nn2c(-c3nc4cc([N+](=O)[O-])ccc4[nH]3)c(-c3ccc(F)cc3)nc2s1 |  | 50 (≈ 127 µM) | 1 |  | 2 | 1 | 2 | 4 |  | 3 |  | 25.9 |  | 3 |  | 2 | inactive | inactive | inactive | inactive | inhibition zone (IZ) (Candida albicans [13]): inactive; inhibition zone (IZ) (Aspergillus flavus [16]): inactive
COc1ccc(-c2nc3sc(-c4ccc(F)cc4)nn3c2-c2nc3cc([N+](=O)[O-])ccc3[nH]2)cc1 | 3 | 12.5 (≈ 25.7 µM) | 3 | 5 | 4 | 6 | 3 | 5 | 2 | 5 | 4 | 30.8 | 2 | 3 | 5 | 3 |  |  |  |  | 
Cc1ccc(-c2nc3sc(-c4ccc(Cl)cc4)nn3c2-c2nc3cc(Cl)ccc3[nH]2)cc1 | 2 | 25 (≈ 52.5 µM) | 2 | 4 | 3 | 4 | 3 | 4 | 2 | 3 | 3 | 31.9 | 3 | 3 | 3 | 2 |  |  |  |  | 
Cc1ccc(-c2nn3c(-c4nc5cc([N+](=O)[O-])ccc5[nH]4)c(-c4ccc(Cl)cc4)nc3s2)cc1 |  | 12.5 (≈ 25.7 µM) |  |  |  |  |  |  |  |  |  | 21.8 |  |  |  |  | inactive | inactive | inactive | inactive | diameter of the inhibition zone (DIZ) (Salmonella typhi [3]): inactive; diameter of the inhibition zone (DIZ) (Salmonella typhi [5]): inactive; diameter of the inhibition zone (DIZ) (Pseudomonas aeruginosa [6]): inactive; diameter of the inhibition zone (DIZ) (Staphylococcus aureus [7]): inactive; diameter of the inhibition zone (DIZ) (Escherichia coli [8]): inactive; diameter of the inhibition zone (DIZ) (Staphylococcus aureus [10]): inactive; inhibition zone (IZ) (Candida albicans [13]): inactive; diameter of the inhibition zone (DIZ) (Pseudomonas aeruginosa [14]): inactive; inhibition zone (IZ) (Aspergillus flavus [16]): inactive; diameter of the inhibition zone (DIZ) (Escherichia coli [17]): inactive
Cc1nn2c(-c3nc4cc(Cl)ccc4[nH]3)c(-c3ccc(F)cc3)nc2s1 | 5 | 25 (≈ 65.1 µM) | 7 | 9 | 10 | 13 | 6 | 11 | 6 | 9 | 8 | 39.5 | 7 | 10 | 7 | 8 |  |  |  |  | 
COc1ccc(-c2nc3sc(-c4ccccc4Cl)nn3c2-c2nc3cc([N+](=O)[O-])ccc3[nH]2)cc1 |  | 50 (≈ 99.4 µM) |  |  |  |  |  |  |  |  |  | 22.1 |  |  |  |  | inactive | inactive | inactive | inactive | diameter of the inhibition zone (DIZ) (Salmonella typhi [3]): inactive; diameter of the inhibition zone (DIZ) (Salmonella typhi [5]): inactive; diameter of the inhibition zone (DIZ) (Pseudomonas aeruginosa [6]): inactive; diameter of the inhibition zone (DIZ) (Staphylococcus aureus [7]): inactive; diameter of the inhibition zone (DIZ) (Escherichia coli [8]): inactive; diameter of the inhibition zone (DIZ) (Staphylococcus aureus [10]): inactive; inhibition zone (IZ) (Candida albicans [13]): inactive; diameter of the inhibition zone (DIZ) (Pseudomonas aeruginosa [14]): inactive; inhibition zone (IZ) (Aspergillus flavus [16]): inactive; diameter of the inhibition zone (DIZ) (Escherichia coli [17]): inactive
Cc1ccc(-c2nn3c(-c4nc5ccccc5[nH]4)c(-c4ccc(F)cc4)nc3s2)cc1 | 4 | 12.5 (≈ 29.4 µM) | 13 | 6 | 15 | 13 | 11 | 13 | 3 | 14 | 5 | 22.6 | 4 | 10 | 6 | 9 |  |  |  |  | 
